Source: ChEMBL document CHEMBL1131071, “Design and synthesis of brefeldin A sulfide derivatives as prodrug candidates with enhanced aqueous solubilities” (1998)

Key:
Format in all cases: functional
Conditions in all cases: Homo sapiens
SF-539 = assay: Cytotoxicity against CNS SF-539 cancer cell cultures.
Procedure, shortened: (§1)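 Human cancer cell lines from a panel of about 55, incubated with compound for 72 h (3-day incubation). Values are single determinations or, where given with population standard deviation, two determinations.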

DU-145 = assay: Cytotoxicity against prostate DU-145 cancer cell cultures.; procedure, shortened: as §1
HOP-62 = assay: Cytotoxicity against lung HOP-62 cancer cell cultures.; procedure, shortened: as §1
HCT-116 = assay: Cytotoxicity against colon HCT116 cancer cell cultures.; procedure, shortened: as §1
OVCAR-3 = assay: Cytotoxicity against ovarian OVCAR-3 cancer cell cultures.; procedure, shortened: as §1
SN12C = assay: Cytotoxicity against renal SN12C cancer cell cultures.; procedure, shortened: as §1
UACC-62 = assay: Cytotoxicity against melanoma UACC-62 cancer cell cultures.; procedure, shortened: as §1
MDA-MB-435 = assay: Cytotoxicity against breast MDA-MB-435 cancer cell cultures.; procedure, shortened: as §1

Compound | GI50 (SF-539) | GI50 (DU-145) | GI50 (HOP-62) | GI50 (HCT-116) | GI50 (OVCAR-3) | GI50 (SN12C) | GI50 (UACC-62) | GI50 (MDA-MB-435)
COC(=O)CS[C@@H]1CC(=O)O[C@@H](C)CCC/C=C/[C@@H]2C[C@H](O)C[C@H]2[C@@H]1O | 24 µM | 30 µM | 28 µM | 19 µM | 27 µM | 32 µM | 6.8 µM | 30 µM
C[C@H]1CCC/C=C/[C@@H]2C[C@H](O)C[C@H]2[C@H](O)[C@H](SCCO)CC(=O)O1 | 23 µM | 30 µM | 34 µM | 19 µM | 27 µM | 33 µM | 40 µM | 34 µM
C[C@H]1CCC/C=C/[C@@H]2C[C@H](O)C[C@H]2[C@H](O)[C@H]([S+]([O-])CCN)CC(=O)O1 (stereo not given in full) | 0.02 µM | 0.17 µM | 0.15 µM | 0.086 µM | 0.082 µM | 0.12 µM | 0.021 µM | 0.055 µM
COC(=O)CS(=O)(=O)[C@@H]1CC(=O)O[C@@H](C)CCC/C=C/[C@@H]2C[C@H](O)C[C@H]2[C@@H]1O | – | 6 µM | 5.1 µM | 3.7 µM | 3.2 µM | 3.3 µM | 5 µM | 5.5 µM
C[C@H]1CCC/C=C/[C@@H]2C[C@H](O)C[C@H]2[C@H](O)[C@H]([S+]([O-])c2ccc(O)cc2)CC(=O)O1 (stereo not given in full) | 0.017 µM | 0.118 µM | 0.088 µM | 0.026 µM | 0.025 µM | 0.05 µM | 0.03 µM | 0.042 µM
C[C@H]1CCC/C=C/[C@@H]2C[C@H](OC(=O)CCC(=O)O)C[C@H]2[C@H](O)/C=C/C(=O)O1 | – | 6.8 µM | 3.4 µM | 17 µM | 3.3 µM | – | 1.9 µM | –
C[C@H]1CCC/C=C/[C@@H]2C[C@H](O)C[C@H]2[C@H](O)[C@H](SCC(O)CO)CC(=O)O1 (stereo not given in full) | 32 µM | 18 µM | 33 µM | 36 µM | 22 µM | 34 µM | 16 µM | 36 µM
C[C@H]1CCC/C=C/[C@@H]2C[C@H](O)C[C@H]2[C@H](O)C(O)C(O)C(=O)O1 (stereo not given in full) | 0.68 µM | 6.7 µM | 5 µM | 3.4 µM | 2.4 µM | 2.7 µM | 1.6 µM | 3.8 µM
C[C@H]1CCC/C=C/[C@@H]2C[C@H](O)C[C@H]2[C@H](O)[C@H](SCC(=O)O)CC(=O)O1 | 34 µM | 38 µM | 30 µM | 23 µM | 30 µM | 39 µM | 33 µM | 42 µM
C[C@H]1CCC/C=C/[C@@H]2C[C@H](OC(=O)CCCC(=O)O)C[C@H]2[C@H](O)/C=C/C(=O)O1 | 22 µM | 30 µM | 33 µM | 21 µM | 20 µM | 32 µM | – | 11 µM
C[C@H]1CCC/C=C/[C@@H]2C[C@H](O)C[C@H]2[C@H](O)[C@H]([S+]([O-])CCO)CC(=O)O1 (stereo not given in full) | 0.058 µM | 0.26 µM | 0.29 µM | 0.21 µM | 0.19 µM | 0.65 µM | 0.064 µM | 0.09 µM
C[C@H]1CCC/C=C/[C@@H]2C[C@H](O)C[C@H]2[C@H](O)[C@H]([S+]([O-])CC(N)C(=O)O)CC(=O)O1 (stereo not given in full) | 0.039 µM | 0.43 µM | 0.7 µM | 0.089 µM | 0.05 µM | 0.16 µM | 0.038 µM | 0.05 µM
C[C@H]1CCC/C=C/[C@@H]2C[C@H](O)C[C@H]2[C@H](O)[C@H](SCCN)CC(=O)O1 | 4.9 µM | – | 3.9 µM | 3.5 µM | 2.2 µM | – | 2.7 µM | 3.3 µM
C[C@H]1CCC/C=C/[C@@H]2C[C@H](O)C[C@H]2[C@H](O)[C@H](Sc2ccc(O)cc2)CC(=O)O1 | 5.1 µM | 6.3 µM | 3.2 µM | 2.5 µM | 2.4 µM | 4.4 µM | 4.8 µM | 3.3 µM
C[C@H]1CCC/C=C/[C@@H]2C[C@H](OC(=O)CCCC(=O)O)C[C@H]2[C@H](OC(=O)CCCC(=O)O)/C=C/C(=O)O1 | > 100 µM | > 100 µM | > 100 µM | > 100 µM | > 100 µM | > 100 µM | > 100 µM | > 100 µM
C[C@H]1CCC/C=C/[C@@H]2C[C@H](OC(=O)CCC(=O)O)C[C@H]2[C@H](OC(=O)CCC(=O)O)/C=C/C(=O)O1 | > 100 µM | > 100 µM | > 100 µM | > 100 µM | > 100 µM | > 100 µM | > 100 µM | > 100 µM
COc1ccc(S[C@@H]2CC(=O)O[C@@H](C)CCC/C=C/[C@@H]3C[C@H](O)C[C@H]3[C@@H]2O)cc1 | 26 µM | 36 µM | 24 µM | 33 µM | 22 µM | 30 µM | 29 µM | 19 µM
C[C@H]1CCC/C=C/[C@@H]2C[C@H](O)C[C@H]2[C@H](O)[C@H]([S+]([O-])CCN(C)C)CC(=O)O1 (stereo not given in full) | 0.3 µM | 0.48 µM | 0.35 µM | 0.28 µM | 0.14 µM | 0.15 µM | 0.071 µM | 0.41 µM
C[C@H]1CCC/C=C/[C@@H]2C[C@H](O)C[C@H]2[C@H](O)[C@H](SCCN(C)C)CC(=O)O1 | 0.39 µM | 2.4 µM | 0.54 µM | 0.75 µM | 0.54 µM | 1.4 µM | 0.43 µM | 0.5 µM
